Consider 14 molecules from ChEMBL document CHEMBL1130238, “Synthesis and biological activity of a series of potent fluoromethyl ketone inhibitors of recombinant human calpain I” (J Med Chem, 1997).

Usually IC50 stands for the concentration that inhibits the measured activity by half. What is called inhibition is the relative decrease from the control value, in per cent.

The target of test [1] is Cathepsin B (Homo sapiens) (UniProt P07858). The test can be described thus: Compound was tested for inhibitory against cathepsin B. The gist of the method: (§1)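 Rates of enzyme inactivation for cathepsins B and L were measured using Cbz-Phe-Arg-AMC as the fluorogenic substrate, under previously published assay conditions.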
For test [2], the target named is T1, Calpain-1 catalytic subunit (Homo sapiens) (UniProt P07384).
T1 sequence (whole entry): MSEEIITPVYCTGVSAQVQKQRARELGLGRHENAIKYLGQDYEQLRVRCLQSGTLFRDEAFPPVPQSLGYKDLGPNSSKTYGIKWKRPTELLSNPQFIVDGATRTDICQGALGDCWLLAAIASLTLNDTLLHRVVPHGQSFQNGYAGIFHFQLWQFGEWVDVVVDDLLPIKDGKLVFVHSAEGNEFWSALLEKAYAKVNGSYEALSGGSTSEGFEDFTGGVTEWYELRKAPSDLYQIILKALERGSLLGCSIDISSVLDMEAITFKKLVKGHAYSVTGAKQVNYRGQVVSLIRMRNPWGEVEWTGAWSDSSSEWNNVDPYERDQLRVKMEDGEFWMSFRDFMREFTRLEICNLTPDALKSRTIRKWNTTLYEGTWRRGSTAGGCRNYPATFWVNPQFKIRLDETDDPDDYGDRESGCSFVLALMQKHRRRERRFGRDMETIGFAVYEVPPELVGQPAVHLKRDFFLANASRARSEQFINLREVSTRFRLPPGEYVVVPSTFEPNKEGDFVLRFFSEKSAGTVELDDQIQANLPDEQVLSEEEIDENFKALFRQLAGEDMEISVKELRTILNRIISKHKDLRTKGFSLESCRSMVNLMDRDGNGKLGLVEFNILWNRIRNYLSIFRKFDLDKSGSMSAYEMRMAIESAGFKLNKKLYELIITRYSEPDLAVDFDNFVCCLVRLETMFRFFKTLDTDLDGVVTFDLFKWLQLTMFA
The test can be described thus: Inhibition of Calpain-I receptor.

Test [3] addresses Procathepsin L (Homo sapiens) (UniProt P07711). The test can be described thus: Compound was tested for inhibitory against cathepsin L. In short, it runs like this: as §1
Test [4] relates to MOLT-4. The test can be described thus: Inhibitory activity against MOH-4 cells(Human Leukemia T- cells) using intact cell assay method. The test is classed as functional, cell-based. In short, it runs like this:
(§2)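 Molt-4 cells (2×10^7/mL in HEPES-buffered saline, pH 7.2–7.5) were preincubated with inhibitor for 10 min at 37 °C, then challenged for 30 min at 37 °C by adding medium containing inhibitor, 10 mM Ca2+ and 40 μM ionomycin. Lysates were immunoblotted for calpain I-mediated spectrin breakdown products. Percent inhibition came from densitometry against no-inhibitor samples; IC50 by nonlinear regression.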

Test [5] concerns the target Cathepsin B (Homo sapiens) (UniProt P07858). The test can be described thus: Compound was tested for inhibitory against Cathepsin B. The gist of the method:
as §1

The target in test [6] is Procathepsin L (Homo sapiens) (UniProt P07711). Description: Compound was tested for inhibitory against cathepsin L. The gist of the method:
as §1

Test [7] has the same target. The test can be described thus: Compound was tested for inhibitory activity against cathepsin L. In short, it runs like this: as §1
For test [8], the target named is Cathepsin B (Homo sapiens) (UniProt P07858). Description: Compound was tested for inhibitory activity against cathepsin B. In short, it runs like this:
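Rate of inactivation of cathepsin B, with Cbz-Phe-Arg-AMC as substrate.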

The target of test [9] is T1, Calpain-1 catalytic subunit (Homo sapiens). Description: Compound was tested for inhibitory uM.
The target of test [10] is Cathepsin B (Homo sapiens) (UniProt P07858). Description: Compound was tested for inhibitory activities against cathepsin B. In short, it runs like this: as §1
In test [11] the test system is MOLT-4. The test can be described thus: Inhibitory activity against […] cells(Human Leukemia T- cells) using intact cell assay method, at 10 uM. The test is classed as functional. The gist of the method: as §2

Structures are written as SMILES. Starred links: 1 amine or outer side, 2 acyl side, 3 side chain; linkers in the order of their positions; H or OH if unused. Non-standard residues stand in square brackets, D forms with d. Residues, ends and D or L forms follow the SMILES beside them. ξ: configuration not given here. *: point of attachment. Hydrocinnamoyl = O=C(CCc1ccccc1)*; ξF = NC(Cc1ccccc1)C(=O)O; Cbz = O=C(OCc1ccccc1)*; Boc = CC(C)(C)OC(=O)*; ξL = CC(C)CC(N)C(=O)O; CO = O=C([*:1])[*:2]; NHBn = c1ccc(CN*)cc1; ξAbu = CCC(N)C(=O)O; ξS = NC(CO)C(=O)O; CH2F = FC*

Procathepsin L (Homo sapiens), sequence (P07711 114-333 limits assumed): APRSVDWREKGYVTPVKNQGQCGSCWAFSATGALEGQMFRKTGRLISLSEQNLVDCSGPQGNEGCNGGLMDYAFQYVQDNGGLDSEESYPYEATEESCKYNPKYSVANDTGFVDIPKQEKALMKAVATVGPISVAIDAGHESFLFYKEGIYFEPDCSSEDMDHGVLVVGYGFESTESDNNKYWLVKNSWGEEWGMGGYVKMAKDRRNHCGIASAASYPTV

With `CC(C)C[C@H](NS(=O)(=O)N1CCOCC1)C(=O)NC(Cc1ccccc1)C(=O)CF` (stereo partly specified), the K in [1] worked out at 100 M⁻¹ s⁻¹; in test [2], 67200 M⁻¹ s⁻¹; in test [3], 3200 M⁻¹ s⁻¹. The same molecule displayed an IC50 in the test with MOLT-4 [4] of 10000 nM.
`CC(C)C[C@H](NC(=O)N1CCc2ccccc2C1)C(=O)NC(Cc1ccccc1)C(=O)CF` (stereo partly specified): the results for the K in test [5] and in test [6] were 7500 M⁻¹ s⁻¹ and 48400 M⁻¹ s⁻¹, respectively. In the test with MOLT-4 [4], half-maximal inhibition (IC50) was put at 200 nM.
Turning to `CC(C)C[C@H](NC(=O)OCc1ccccc1)C(=O)NC(COC1CCCCO1)C(=O)CF` (stereo partly specified), the K is 9000 M⁻¹ s⁻¹ in test [1], 100000 M⁻¹ s⁻¹ in test [2] and 22600 M⁻¹ s⁻¹ in test [7]. In the test on MOLT-4 [4], this molecule had an IC50 of 1300 nM.
`CC(C)C[C@H](NC(=O)[C@H]1O[C@@H]1C(=O)O)C(=O)NCCCCN=C(N)N`: in test [2], the K came to 4700 M⁻¹ s⁻¹.
For `CC(NC(=O)[C@H](Cc1ccccc1)NC(=O)OCc1ccccc1)C(=O)CF` (stereo partly specified), the K in test [8] was 21000 M⁻¹ s⁻¹; in test [9] it was “No significant inhibition”; in test [6] it was 110000 M⁻¹ s⁻¹.
In the case of `CC(C)C[C@H](NC(=O)OC(C)(C)C)C(=O)NC(Cc1ccccc1)C(=O)CF` (stereo partly drawn) (Boc-Leu-[ξF]-CH2F), the K is 150 M⁻¹ s⁻¹ in [10], 68600 M⁻¹ s⁻¹ in test [2] and 100 M⁻¹ s⁻¹ in [6]. Besides, the inhibition at 10 µM in the test with MOLT-4 [11] was 42%.
Take `CCC(NC(=O)[C@H](CC(C)C)NC(=O)OCc1ccccc1)C(=O)CF` (stereo partly drawn) (Cbz-Leu-[ξAbu]-CH2F): the values for the K in test [1], in test [2] and in test [6] were 24500 M⁻¹ s⁻¹, 24200 M⁻¹ s⁻¹ and 64000 M⁻¹ s⁻¹, respectively.
For `CC(C)C[C@H](NC(=O)OCc1ccccc1)C(=O)NC(Cc1ccccc1)C(=O)CF` (stereo partly drawn) (Cbz-Leu-[ξF]-CH2F), the K in test [1] came to 300 M⁻¹ s⁻¹; in test [2], 136000 M⁻¹ s⁻¹; in test [6] it was 5000 M⁻¹ s⁻¹. This molecule showed an IC50 in the test with MOLT-4 [4] of 200 nM.
Consider `CC(C)C[C@H](NC(=O)OCc1ccccc1)C(=O)NC(CO)C(=O)CF` (stereo partly drawn) (Cbz-Leu-[ξS]-CH2F), for which the K amounted to 16300 M⁻¹ s⁻¹ in test [1], 21000 M⁻¹ s⁻¹ in test [2] and 31000 M⁻¹ s⁻¹ in [6].
On to `CC(C)[C@H](NC(=O)OCc1ccccc1)C(=O)NC(Cc1ccccc1)C(=O)CF` (stereo partly drawn) (Cbz-Val-[ξF]-CH2F), for which the K in test [1] turned out to be 360 M⁻¹ s⁻¹; in [2], 35000 M⁻¹ s⁻¹; in test [6], 21500 M⁻¹ s⁻¹.
For the molecule `CC(C)CC(NC(=O)OCc1ccccc1)C(=O)N[C@@H](CC(C)C)C(=O)NC(Cc1ccccc1)C(=O)CF` (stereo partly specified) (Cbz-[ξL]-Leu-[ξF]-CH2F), the K in test [1] came out at 4600 M⁻¹ s⁻¹; in test [2] it was 290000 M⁻¹ s⁻¹; in [6], 256000 M⁻¹ s⁻¹. The molecule also had an IC50 with MOLT-4 [4] of 100 nM.
Turning to `CC(C)C[C@H](N)C(=O)N[C@@H](Cc1ccccc1)C(=O)CF` (H-Leu-Phe-CH2F), the K in test [1] turned out to be 25 M⁻¹ s⁻¹; in test [2], 8000 M⁻¹ s⁻¹; in [6], 250 M⁻¹ s⁻¹.
The like results for `CC(C)C[C@H](NC(=O)CCc1ccccc1)C(=O)NC(Cc1ccccc1)C(=O)CF` (stereo partly specified) (Hydrocinnamoyl-Leu-[ξF]-CH2F) were, in that order, 600 M⁻¹ s⁻¹, 26600 M⁻¹ s⁻¹ and 800 M⁻¹ s⁻¹.
As to `CC(C)C[C@H](NC(=O)NCc1ccccc1)C(=O)NC(Cc1ccccc1)C(=O)CF` (stereo partly specified) ({NHBn-CO}-Leu-[ξF]-CH2F), the K in [5] worked out at 275 M⁻¹ s⁻¹; in test [2], 67000 M⁻¹ s⁻¹; in test [7], 9400 M⁻¹ s⁻¹. In the test with MOLT-4 [4], this molecule came in with an IC50 of 800 nM.
